Activity calls are given as the source filed them.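 The calls were made as follows, unless noted: active = viability at or under a set limit in both replicates, limit being median viability minus 3 SD (cut at about 48% in these data, passing the limit was not always enough); inconclusive = at or under the limit in just one replicate; inactive = at or above the limit in both replicates.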

The first experiment in a line: HUVEC growth inhibition – cell-based, human, primary screen (AID 575;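 active = viability at or below 30% in both replicate assays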;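 also: 100% = median of untreated cell wells with 0.1% DMSO on each plate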). To be noted: HUVEC proliferation, CellTiter-Glo luminescence, 72 h; at 10 µM; hits give low values. The gist of the method: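 Test system: primary human umbilical vein endothelial cells. Quantity: 1250 cells/well. Compound: single 10 µM dose, 0.1% DMSO, from 5x medium stock. Timing: 72 h treatment at 37 °C. Detection: ATP-based CellTiter-Glo luminescent read. Benchmarks: vehicle and MePR control wells. Format: 384-well plates coated with collagen.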
In the case of `O=C1c2ccccc2C(=O)N1Cc1nc2ccccc2c(=O)n1CCN1CCOCC1`, the viability was 111% (inactive).

`Nc1c(C(=O)NCCc2ccccc2)nnn1Cc1ccccc1`: the viability is 89% (inactive).

`CC1/C(=N/O)C(CN(C)C)C2CC1C2(C)C` (stereo not given): the viability is 99.3% (inactive).

`Nc1cc(-c2ccccc2)ccc1O`: the viability was 86.3% (inactive).

Take `CCOC(=O)c1c(C)[nH]c(C=Nc2ccccc2)c1O`: the viability is 106% (inactive).

For the compound `O=C(COc1nnc2ccccn12)N1CCN(S(=O)(=O)c2ccccc2)CC1`, the viability is 98.8% (inactive).

For the compound `O=C(Nc1ccc2nc(-c3cccs3)[nH]c2c1)c1ccco1`, the viability is 94.2% (inactive).

Take `COC(=O)c1ccccc1NC(=O)CC(NCc1ccccc1)C(=O)O` (stereo not given): the viability was 103% (inactive).

As for `CCOC(=O)c1oc2ccccc2c1CSc1nnnn1-c1ccc(OC)cc1`, the viability was 77.4% (inactive).

For `CC1(C)CC(=O)C2=C(C1)OC(=O)C2(NC(=O)c1cccs1)C(F)(F)F` (stereo not given), the viability is 88.3% (inactive).

As to `CCc1ccc(CNCc2cccnc2)cc1`, the viability is 91.2% (inactive).

Consider `CCOC(=O)C1CCN(C(=O)C2CCN(S(=O)(=O)c3cc(Cl)ccc3Cl)CC2)CC1`, for which the viability is 115% (inactive).

`Cc1cnc(-c2nnc(N(C)C(=O)C3CCOC3)s2)cn1` (stereo not given): the viability is 98.2% (inactive).

As for `CN1/C(=C\C(=O)C(F)F)C(C)(C)c2ccccc21`, the viability is 99.5% (inactive).

In the case of `Nc1cc(CN2C(=O)c3ccccc3C2=O)cc(Cl)c1O`, the viability is 75.1% (inactive).

Take `COCc1nnc(NC(=O)CCCOc2ccccc2)s1`: the viability is 85.6% (inactive).

On to `CCCN(CCC)S(=O)(=O)c1ccc(NS(C)(=O)=O)cc1`, for which the viability is 98.2% (inactive).

In the case of `Cc1nnc2n(-c3ccccc3)c(=O)c3c4c(sc3n12)CCCC4`, the viability was 96.2% (inactive).

With `COC(=O)c1ccccc1NC(=O)C1CC(=O)N(c2ccc(F)cc2)C1` (stereo not given), the viability is 108% (inactive).

Regarding `O=C(CCc1ccccc1)Nc1ccncc1`, the viability was 103% (inactive).

Consider `CN(CC(=O)Nc1nccs1)S(=O)(=O)c1ccc(F)cc1`, for which the viability is 92.1% (inactive).

With `COc1cccc(-c2nc(CSCC(=O)N3CCc4ccccc43)c(C)o2)c1`, the viability was 82.1% (inactive).

With `CCCC(=O)Nc1nnc(CC(=O)OCC)s1`, the viability was 113% (inactive).

In the case of `COc1ccc(N2CCN(C(c3cccs3)C(C)NC(=O)c3ccco3)CC2)cc1` (stereo not given), the viability was 82.1% (inactive).

As for `O=C(CSc1ncccn1)NCc1ccccc1`, the viability is 106% (inactive).

On to `Cc1ccc(-c2[nH]nc3c2C(c2ccc(OC(=O)N4CCOCC4)cc2)C(C#N)=C(N)O3)cc1` (stereo not given), for which the viability was 106% (inactive).

Consider `O=C(Nc1ccccc1)N(O)c1ccc(Cl)cc1`, for which the viability was 88.5% (inactive).

On to `CCCCCC(=O)N1CC2(CC)CN(C(=O)CCCCC)CC(CC)(C1)C2=O`, for which the viability is 91.7% (inactive).

`Cc1cc(NC(=O)C23CCC(C)(c4nc5cc(Cl)c(Cl)cc5nc42)C3(C)C)no1` (stereo not given): the viability was 88.5% (inactive).

As to `CCOC(=O)CSc1nnc(Cn2nnc(-c3ccccc3)n2)n1CC`, the viability was 107% (inactive).

Turning to `O=C(COC(=O)c1ccc(Br)o1)Nc1ccc(S(=O)(=O)N2CCCC2)cc1`, the viability is 102% (inactive).

As to `Cc1cccc(-n2c(O)c(C=Nc3ccccc3N)c(=O)[nH]c2=O)c1`, the viability is 88.2% (inactive).

On to `Cn1c(-c2ccccc2)cc(=O)c2ccccc21`, for which the viability is 102% (inactive).

Take `COc1cc(S(=O)(=O)NC2CCCCC2)ccc1Cl`: the viability is 82.3% (inactive).

On to `c1ccc(Cn2nnnc2CN2CCN(c3ncccn3)CC2)cc1`, for which the viability is 92.1% (inactive).

Turning to `CS(=O)(=O)N(CC(=O)O)c1cccc(Cl)c1`, the viability was 115% (inactive).

In the case of `O=S1(=O)CC(N2CCOCC2)c2ccccc21` (stereo not given), the viability was 92.2% (inactive).

With `C=CCn1cc(C(=O)NCCOC)c(=O)c2cc(S(=O)(=O)N(CC)CC)ccc21`, the viability is 86.6% (inactive).

On to `Cc1ccc(C(=O)OCC(=O)c2ccc(Cl)s2)s1`, for which the viability is 96% (inactive).

As to `CCOC(=O)/N=C(/NC(=O)Nc1ccc(C(=O)OCC)cc1)OC`, the viability is 83.7% (inactive).

The next experiment can be described thus: H69AR cell proliferation blockers – human, duplicate replicates, primary screen (AID 580).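 Also: 100% = mean luminescence of untreated wells and 0% = no signal.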 To be noted: H69AR lung tumor cells viability, ATP luminescence, 72 h; at 10 µM; hits give low values.
For the compound `O=C1c2ccccc2C(=O)N1Cc1nc2ccccc2c(=O)n1CCN1CCOCC1`, the viability was 88.8% (inactive).

`Nc1c(C(=O)NCCc2ccccc2)nnn1Cc1ccccc1`: the viability was 95.8% (inactive).

As for `CC1/C(=N/O)C(CN(C)C)C2CC1C2(C)C` (stereo not given), the viability was 108% (inactive).

Take `Nc1cc(-c2ccccc2)ccc1O`: the viability was 73% (inactive).

Regarding `CCOC(=O)c1c(C)[nH]c(C=Nc2ccccc2)c1O`, the viability was 101% (inactive).

Take `O=C(COc1nnc2ccccn12)N1CCN(S(=O)(=O)c2ccccc2)CC1`: the viability was 97.2% (inactive).

As for `O=C(Nc1ccc2nc(-c3cccs3)[nH]c2c1)c1ccco1`, the viability was 75.2% (inactive).

With `COC(=O)c1ccccc1NC(=O)CC(NCc1ccccc1)C(=O)O` (stereo not given), the viability was 104% (inactive).

Take `CCOC(=O)c1oc2ccccc2c1CSc1nnnn1-c1ccc(OC)cc1`: the viability is 75% (inactive).

For the compound `CC1(C)CC(=O)C2=C(C1)OC(=O)C2(NC(=O)c1cccs1)C(F)(F)F` (stereo not given), the viability was 98% (inactive).

Turning to `CCc1ccc(CNCc2cccnc2)cc1`, the viability was 92.4% (inactive).

For the compound `CCOC(=O)C1CCN(C(=O)C2CCN(S(=O)(=O)c3cc(Cl)ccc3Cl)CC2)CC1`, the viability is 89.4% (inactive).

Take `Cc1cnc(-c2nnc(N(C)C(=O)C3CCOC3)s2)cn1` (stereo not given): the viability is 101% (inactive).

Consider `CN1/C(=C\C(=O)C(F)F)C(C)(C)c2ccccc21`, for which the viability is 107% (inactive).

Consider `Nc1cc(CN2C(=O)c3ccccc3C2=O)cc(Cl)c1O`, for which the viability is 108% (inactive).

Consider `COCc1nnc(NC(=O)CCCOc2ccccc2)s1`, for which the viability is 98.5% (inactive).

For the compound `CCCN(CCC)S(=O)(=O)c1ccc(NS(C)(=O)=O)cc1`, the viability is 105% (inactive).

Turning to `Cc1nnc2n(-c3ccccc3)c(=O)c3c4c(sc3n12)CCCC4`, the viability was 85.6% (inactive).

As for `COC(=O)c1ccccc1NC(=O)C1CC(=O)N(c2ccc(F)cc2)C1` (stereo not given), the viability was 96% (inactive).

In the case of `O=C(CCc1ccccc1)Nc1ccncc1`, the viability was 97.8% (inactive).

As to `CN(CC(=O)Nc1nccs1)S(=O)(=O)c1ccc(F)cc1`, the viability was 95.2% (inactive).

For `COc1cccc(-c2nc(CSCC(=O)N3CCc4ccccc43)c(C)o2)c1`, the viability is 87.1% (inactive).

Take `CCCC(=O)Nc1nnc(CC(=O)OCC)s1`: the viability was 88.1% (inactive).

Turning to `COc1ccc(N2CCN(C(c3cccs3)C(C)NC(=O)c3ccco3)CC2)cc1` (stereo not given), the viability is 86.3% (inactive).

In the case of `O=C(CSc1ncccn1)NCc1ccccc1`, the viability was 105% (inactive).

As to `Cc1ccc(-c2[nH]nc3c2C(c2ccc(OC(=O)N4CCOCC4)cc2)C(C#N)=C(N)O3)cc1` (stereo not given), the viability was 85.5% (inactive).

Consider `O=C(Nc1ccccc1)N(O)c1ccc(Cl)cc1`, for which the viability was 89.7% (inactive).

Take `CCCCCC(=O)N1CC2(CC)CN(C(=O)CCCCC)CC(CC)(C1)C2=O`: the viability is 83.3% (inactive).

Turning to `Cc1cc(NC(=O)C23CCC(C)(c4nc5cc(Cl)c(Cl)cc5nc42)C3(C)C)no1` (stereo not given), the viability is 91.6% (inactive).

As for `CCOC(=O)CSc1nnc(Cn2nnc(-c3ccccc3)n2)n1CC`, the viability is 90.7% (inactive).

Turning to `O=C(COC(=O)c1ccc(Br)o1)Nc1ccc(S(=O)(=O)N2CCCC2)cc1`, the viability is 95.6% (inactive).

`Cc1cccc(-n2c(O)c(C=Nc3ccccc3N)c(=O)[nH]c2=O)c1`: the viability was 10.1% (active).

Regarding `Cn1c(-c2ccccc2)cc(=O)c2ccccc21`, the viability is 96.6% (inactive).

Turning to `COc1cc(S(=O)(=O)NC2CCCCC2)ccc1Cl`, the viability is 92.7% (inactive).

Consider `c1ccc(Cn2nnnc2CN2CCN(c3ncccn3)CC2)cc1`, for which the viability was 100% (inactive).

With `CS(=O)(=O)N(CC(=O)O)c1cccc(Cl)c1`, the viability was 95.7% (inactive).

Turning to `O=S1(=O)CC(N2CCOCC2)c2ccccc21` (stereo not given), the viability was 103% (inactive).

Regarding `C=CCn1cc(C(=O)NCCOC)c(=O)c2cc(S(=O)(=O)N(CC)CC)ccc21`, the viability is 83.1% (inactive).

With `Cc1ccc(C(=O)OCC(=O)c2ccc(Cl)s2)s1`, the viability was 97.4% (inactive).

Turning to `CCOC(=O)/N=C(/NC(=O)Nc1ccc(C(=O)OCC)cc1)OC`, the viability was 96.5% (inactive).
